The source made the active and inactive calls. No cut-off for these calls is given here.

Experimental findings from ChEMBL document CHEMBL3745614, “Potent and selective N-(4-sulfamoylphenyl)thiourea-based GPR55 agonists” (Eur J Med Chem, 2016) are described below.

Experiment [1] deals with Cannabinoid receptor 1 (Homo sapiens) (UniProt P21554). The experiment can be described thus: Agonist activity at CBR1 (unknown origin) assessed as [35S]GTPgammaS binding at 10 uM by […] assay relative to control. Format: functional. Background: GTPγS resists hydrolysis and so accumulates on activated G proteins.
Chain of Cannabinoid receptor 1 (Homo sapiens) (P21554 whole entry): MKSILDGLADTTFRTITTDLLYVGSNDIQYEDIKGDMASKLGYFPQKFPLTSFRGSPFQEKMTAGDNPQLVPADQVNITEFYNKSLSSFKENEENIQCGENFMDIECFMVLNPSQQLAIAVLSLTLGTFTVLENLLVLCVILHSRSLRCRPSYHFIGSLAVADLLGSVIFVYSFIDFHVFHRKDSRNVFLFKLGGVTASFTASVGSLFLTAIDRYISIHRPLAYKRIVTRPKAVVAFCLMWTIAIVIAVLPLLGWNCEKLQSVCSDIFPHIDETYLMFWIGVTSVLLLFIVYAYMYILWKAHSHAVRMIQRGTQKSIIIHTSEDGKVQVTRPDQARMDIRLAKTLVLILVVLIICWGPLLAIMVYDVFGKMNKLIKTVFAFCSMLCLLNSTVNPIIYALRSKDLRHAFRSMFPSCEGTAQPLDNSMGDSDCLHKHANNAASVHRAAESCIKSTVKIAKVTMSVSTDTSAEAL
Experiment [2] has as its target T1, G-protein coupled receptor 55 (Homo sapiens, UniProt Q9Y2T6). The experiment can be described thus: Agonist activity at human GPR55 expressed in CHOK1 cells at 10 uM by pathHunter beta-arrestin assay relative to LPI. The following applies: CHO-K1. Format: cell-based. The method in brief: (§1)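 PathHunter eXpress GPR55 CHO-K1 β-arrestin kit run per the kit protocol, compounds screened at 10 μM. Luminescence read and expressed as percentage of the signal from bovine liver LPI at 1 μM. Mean with range of two experiments, each done in duplicate.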

The target of experiment [3] is T2, Fatty-acid amide hydrolase 1 (Homo sapiens) (UniProt O00519).
T2 sequence (whole entry): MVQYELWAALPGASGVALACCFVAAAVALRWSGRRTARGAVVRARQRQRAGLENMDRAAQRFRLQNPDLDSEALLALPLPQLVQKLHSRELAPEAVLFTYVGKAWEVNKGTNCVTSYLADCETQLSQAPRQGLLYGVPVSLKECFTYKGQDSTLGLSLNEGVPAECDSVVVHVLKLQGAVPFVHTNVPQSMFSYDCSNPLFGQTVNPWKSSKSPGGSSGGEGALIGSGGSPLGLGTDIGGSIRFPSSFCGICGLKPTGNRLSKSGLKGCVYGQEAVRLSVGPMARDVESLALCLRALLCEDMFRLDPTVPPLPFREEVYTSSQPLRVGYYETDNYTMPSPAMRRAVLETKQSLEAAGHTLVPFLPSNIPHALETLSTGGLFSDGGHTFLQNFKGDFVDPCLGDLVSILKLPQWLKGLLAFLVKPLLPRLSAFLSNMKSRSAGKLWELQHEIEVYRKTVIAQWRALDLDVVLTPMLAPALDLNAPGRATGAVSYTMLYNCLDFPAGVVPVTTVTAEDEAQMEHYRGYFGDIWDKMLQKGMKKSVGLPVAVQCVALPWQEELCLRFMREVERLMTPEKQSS
Description: Inhibition of human FAAH expressed in African green monkey COS-7 cell membranes using [3H]-AEA as substrate assessed as residual activity at 10 uM preincubated for 10 mins followed by substrate addition measured after 10 mins by liquid scintillation counting analysis relative to control. An outline of the steps:
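Membranes of COS-7 cells overexpressing hFAAH, 1 μg protein per incubation. Substrate 20 μM AEA including 10 nM [3H]AEA (60 Ci/mmol). Compounds tested at 10 μM.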

The target in experiment [4] is T3, Monoglyceride lipase (Homo sapiens) (UniProt Q99685).
T3 sequence (whole entry): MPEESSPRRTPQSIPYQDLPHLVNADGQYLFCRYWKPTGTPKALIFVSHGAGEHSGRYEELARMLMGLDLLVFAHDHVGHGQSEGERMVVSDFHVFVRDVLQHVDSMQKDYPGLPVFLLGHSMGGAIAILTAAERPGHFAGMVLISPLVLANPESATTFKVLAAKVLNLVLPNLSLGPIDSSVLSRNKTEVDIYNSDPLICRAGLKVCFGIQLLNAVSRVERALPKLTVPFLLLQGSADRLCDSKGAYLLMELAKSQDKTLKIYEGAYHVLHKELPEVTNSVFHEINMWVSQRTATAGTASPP
The experiment can be described thus: Inhibition of human MGL expressed in […] cells using 2AG as substrate assessed as residual activity at 10 uM preincubated for 10 mins followed by substrate addition measured after 10 mins by HPLC analysis. Format: cell-based. The method in brief:
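Lysates of HEK cells overexpressing hMGL, 2.5 μg protein per incubation, substrate at 50 μM. Compounds tested at 10 μM.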

Experiment [5] has as its target T1, G-protein coupled receptor 55. Description: Agonist activity at human GPR55 expressed in HEK293 cells assessed as calcium signalling by fura 2-based digital epifluorescence microscopy. Type of experiment: functional, cell-based. The method in brief:
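HEK293 cells stably expressing GPR55, grown on poly-L-lysine coated glass coverslips and serum-starved overnight. Compounds applied by bath perfusion in HEPES-buffered saline at 30-32 °C. Single-cell fura 2 ratiometric imaging (350/380 nm) every 5 s. Peak responses pooled from 24 cells (12 random cells from each of two experiments) per concentration; EC50 with 95% CI from concentration-response curves. ARA-LPI used as reference agonist.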

The target of experiment [6] is Cannabinoid receptor 1 (Homo sapiens) (UniProt P21554). The experiment can be described thus: Antagonist activity at human CBR1 assessed as [35S]GTPgammaS binding at 10 uM by radiometric assay relative to control. More on the design: scale not given: the % may be the effect or the level left.
For experiment [7], the target named is T4, Lysophosphatidylserine lipase ABHD12 (Homo sapiens) (UniProt Q8N2K0).
T4 sequence (whole entry): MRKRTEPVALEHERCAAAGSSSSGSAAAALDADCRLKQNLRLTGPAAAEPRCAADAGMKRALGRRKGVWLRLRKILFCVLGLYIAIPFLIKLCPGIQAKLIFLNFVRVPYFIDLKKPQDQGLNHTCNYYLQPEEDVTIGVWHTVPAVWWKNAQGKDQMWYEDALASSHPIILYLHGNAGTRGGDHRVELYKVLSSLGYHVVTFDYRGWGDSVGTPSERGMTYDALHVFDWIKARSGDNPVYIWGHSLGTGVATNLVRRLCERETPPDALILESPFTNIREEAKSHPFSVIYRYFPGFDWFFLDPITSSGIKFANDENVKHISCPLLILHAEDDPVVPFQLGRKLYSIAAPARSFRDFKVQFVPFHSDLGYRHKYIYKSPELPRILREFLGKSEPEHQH
Description: Inhibition of human ABHD12 expressed in […] cells using 2-AG as substrate assessed as glycerol liberation at 1 uM preincubated for 30 mins followed by 2-AG addition measured for 90 mins by fluorescent glycerol assay relative to control. Format: cell-based. Set-up: scale not given: the % may be the effect or the level left. The method in brief: (§2)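 Lysates of HEK293 cells transiently overexpressing hABHD6 or hABHD12, 0.3 μg protein/well. Pretreated 30 min with DMSO or compound, then 2-AG added (12.5 μM final). Glycerol release coupled enzymatically to H2O2-dependent resorufin formation; fluorescence (ex 530/em 590 nm) followed kinetically for 90 min.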

For experiment [8], the target named is T5, Monoacylglycerol lipase ABHD6 (Homo sapiens) (UniProt Q9BV23).
T5 sequence (whole entry): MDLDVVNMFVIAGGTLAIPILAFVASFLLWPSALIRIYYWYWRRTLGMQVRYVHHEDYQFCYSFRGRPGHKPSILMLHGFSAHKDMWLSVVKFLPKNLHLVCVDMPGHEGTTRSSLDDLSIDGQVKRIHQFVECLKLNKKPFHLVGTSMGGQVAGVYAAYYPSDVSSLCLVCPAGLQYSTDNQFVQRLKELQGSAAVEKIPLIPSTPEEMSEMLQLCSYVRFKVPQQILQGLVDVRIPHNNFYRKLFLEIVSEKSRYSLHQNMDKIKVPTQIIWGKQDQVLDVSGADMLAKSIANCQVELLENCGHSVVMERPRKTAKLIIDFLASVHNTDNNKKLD
Description: Inhibition of human ABHD6 expressed in […] cells using 2-AG as substrate assessed as glycerol liberation at 1 uM preincubated for 30 mins followed by 2-AG addition measured for 90 mins by fluorescent glycerol assay relative to control. Format: cell-based. Set-up: scale not given: the % may be the effect or the level left. The method in brief: as §2

For experiment [9], the target named is Cannabinoid receptor 2 (Homo sapiens) (UniProt P34972). The experiment can be described thus: Agonist activity at CBR2 (unknown origin) assessed as [35S]GTPgammaS binding at 10 uM by […] assay relative to control. Type of experiment: functional.
Chain of Cannabinoid receptor 2 (Homo sapiens) (P34972 whole entry): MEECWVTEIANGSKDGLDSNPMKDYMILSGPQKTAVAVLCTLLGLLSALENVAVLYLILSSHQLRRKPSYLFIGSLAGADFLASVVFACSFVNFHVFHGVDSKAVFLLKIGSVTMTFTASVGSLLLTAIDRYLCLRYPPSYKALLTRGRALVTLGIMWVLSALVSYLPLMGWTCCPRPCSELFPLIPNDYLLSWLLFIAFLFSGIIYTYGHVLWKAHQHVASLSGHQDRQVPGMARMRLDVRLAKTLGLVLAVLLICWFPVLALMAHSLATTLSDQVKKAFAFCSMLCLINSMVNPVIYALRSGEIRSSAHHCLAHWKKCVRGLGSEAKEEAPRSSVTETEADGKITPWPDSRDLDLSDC
Experiment [10] shares this target. The experiment can be described thus: Antagonist activity at human CBR2 assessed as [35S]GTPgammaS binding at 10 uM by […] assay relative to control. Set-up: scale not given: the % may be the effect or the level left. Type of experiment: functional.
The target in experiment [11] is T1, G-protein coupled receptor 55. Description: Agonist activity at human GPR55 expressed in CHOK1 cells at 10 uM by pathHunter beta-arrestin assay relative to control. Format: cell-based. The following applies: CHO-K1. The method in brief:
as §1

Experiment [12] has the same target. The experiment can be described thus: Agonist activity at human GPR55 expressed in HEK293 cells assessed as calcium signalling at 10 uM by fura 2-based digital epifluorescence microscopy. Format: functional, cell-based.
Experiment [13] concerns the target T5, Monoacylglycerol lipase ABHD6 (Homo sapiens). Description: Inhibition of human ABHD6 expressed in […] cells using 2-AG as substrate assessed as glycerol liberation at 10 uM preincubated for 30 mins followed by 2-AG addition measured for 90 mins by fluorescent glycerol assay relative to control. Format: cell-based. More on the design: scale not given: the % may be the effect or the level left. The method in brief: as §2

The target of experiment [14] is T4, Lysophosphatidylserine lipase ABHD12 (Homo sapiens). Description: Inhibition of human ABHD12 expressed in […] cells using 2-AG as substrate assessed as glycerol liberation at 10 uM preincubated for 30 mins followed by 2-AG addition measured for 90 mins by fluorescent glycerol assay relative to control. Type of experiment: cell-based. More on the design: scale not given: the % may be the effect or the level left. The method in brief:
as §2

T1 sequence (Q9Y2T6 whole entry): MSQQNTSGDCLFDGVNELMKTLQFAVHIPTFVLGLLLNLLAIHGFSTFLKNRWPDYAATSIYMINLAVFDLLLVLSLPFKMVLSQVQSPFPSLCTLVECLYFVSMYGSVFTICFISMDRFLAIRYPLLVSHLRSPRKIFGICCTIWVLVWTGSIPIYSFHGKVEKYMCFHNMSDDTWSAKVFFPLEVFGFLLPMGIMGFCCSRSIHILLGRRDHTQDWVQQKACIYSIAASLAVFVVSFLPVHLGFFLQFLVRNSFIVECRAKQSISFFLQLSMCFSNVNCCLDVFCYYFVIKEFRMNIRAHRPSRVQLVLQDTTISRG

In the case of `O=C(NC(=S)Nc1ccc(S(=O)(=O)NCCc2ccccc2)cc1)c1ccc(-c2ccccc2)cc1`, the Activity is 103% in [1]; 117% in experiment [2]; 94% in experiment [3]; 99% in experiment [4]; 91% in experiment [6]; 101% in experiment [7]. For the same compound, the Activity in experiment [8] came to 99%; in [9], 94%; in [10], 103%; in [11], 173%. For the same compound, the EC50 (in general, the concentration that produces a half-maximal response) in [5] worked out at 0.0392 µM.
For `COc1ccc(CNS(=O)(=O)c2ccc(NC(=S)NC(=O)c3ccc(-c4ccccc4)cc3)cc2)cc1`, the Activity in [1] was determined as 101%; in experiment [2] it was 157%; in experiment [3], 94%; in experiment [4], 105%; in experiment [6], 99%; in experiment [7] it was 100%. Also, the Activity in experiment [8] was found to be 101%; in [9], 103%; in experiment [10] it was 101%; in experiment [11], 230%. In addition, in experiment [5], the EC50 was found to be 0.0077 µM.
With `O=C(NC(=S)Nc1ccc(S(=O)(=O)NCCc2c[nH]c3ccccc23)cc1)c1ccc(-c2ccccc2)cc1`, the Activity in [1] amounted to 103%; in [2], 90%; in experiment [3], 85%; in experiment [4], 102%; in [6], 94%; in [7] it was 101%. Moreover, the Activity in [8] worked out at 99%; in experiment [9], 96%; in [10], 106%; in [11], 132%. The outcome in [12] was inactive.
Consider `O=C(NCc1ccccc1)c1ccc(NC(=S)NC(=O)c2ccc(-c3ccccc3)cc2)cc1`, for which the Activity came to 116% in [1]; 67% in [2]; 83% in [3]; 103% in experiment [4]; 91% in [6]; 100% in [7]. Also, the Activity was 96% in experiment [8], 111% in [9], 88% in experiment [10] and 100% in experiment [11]. In experiment [5], the EC50 was more than 10 µM.
In the case of `O=C(NCCc1ccccc1)c1ccc(NC(=S)NC(=O)c2ccc(-c3ccccc3)cc2)cc1`, the Activity is 98% in experiment [1]; 68% in [2]; 85% in experiment [3]; 101% in [4]; 99% in experiment [6]; 98% in [7]. Further, the Activity in experiment [8] stood at 96%; in experiment [9], 99%; in experiment [10], 103%; in experiment [11], 99%. Besides, the EC50 in experiment [5] is more than 10 µM.
`O=C(NC(=S)Nc1ccc(S(=O)(=O)NCc2ccc(F)cc2)cc1)c1ccc(-c2ccccc2)cc1`: the Activity in experiment [1] stood at 99%; in [2] it was 185%; in experiment [3] it was 100%; in experiment [4], 98%; in [6] it was 91%; in [7], 96%. For the same compound, the Activity was 95% in experiment [8], 87% in experiment [9], 88% in [10] and 266% in experiment [11]. Moreover, the EC50 in experiment [5] was 0.002 µM.
As to `Cc1ccc(CNS(=O)(=O)c2ccc(NC(=S)NC(=O)c3ccc(-c4ccccc4)cc3)cc2)cc1`, the Activity was 105% in experiment [1]; 148% in experiment [2]; 94% in experiment [3]; 100% in [4]; 102% in experiment [6]; 103% in [7]. The Activity came to 100% in experiment [8], 118% in [9], 103% in experiment [10] and 220% in experiment [11]. Besides, the concentration giving a half-maximal response (EC50) in experiment [5] stood at 0.0124 µM.
Take `C=CCNS(=O)(=O)c1ccc(NC(=S)NC(=O)c2ccc(-c3ccccc3)cc2)cc1`: the Activity in [1] was found to be 127%; in [2], 194%; in [3], 78%; in experiment [4], 96%; in [6], 94%; in experiment [7], 100%. Also, the Activity in experiment [8] was determined as 99%; in experiment [9] it was 87%; in experiment [10], 81%; in [11], 285%. Further, the EC50 in [5] stood at 0.0194 µM.
In the case of `CC(C)CNS(=O)(=O)c1ccc(NC(=S)NC(=O)c2ccc(-c3ccccc3)cc2)cc1`, the Activity in experiment [1] amounted to 119%; in experiment [2], 165%; in experiment [13], 59%; in experiment [14], 65%; in experiment [3], 105%; in [4] it was 107%. Further, the Activity in [6] is 93%; in experiment [7], 95%; in [8], 106%; in experiment [9], 85%; in experiment [10], 86%; in experiment [11], 242%. In addition, the EC50 in [5] worked out at 0.0309 µM.
